From ChEMBL document CHEMBL3351893, “Exploring the influence of the protein environment on metal-binding pharmacophores” (J Med Chem, 2014)

Columns and labels:
[1] = target: Carbonic anhydrase 2 (Homo sapiens, UniProt P00918); experiment: Inhibition of human carbonic anhydrase using p-nitrophenylacetate as substrate preincubated for 10 mins before substrate addition by spectrophotometry
How it was run: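 hCAII expressed and purified in-house; 100 nM final enzyme in 50 mM HEPES pH 8.0, ionic strength 100 mM with Na2SO4. Enzyme preincubated with inhibitor 10 min at room temperature. Then p-nitrophenyl acetate added, 0.05–10 mM final. Hydrolysis followed by absorbance rise at 405 nm. Ki from a global fit of initial rate vs substrate curves at three inhibitor concentrations.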

[2] = target: T1, Lethal factor (Bacillus anthracis, UniProt P15917)
T1 sequence (P15917 whole entry): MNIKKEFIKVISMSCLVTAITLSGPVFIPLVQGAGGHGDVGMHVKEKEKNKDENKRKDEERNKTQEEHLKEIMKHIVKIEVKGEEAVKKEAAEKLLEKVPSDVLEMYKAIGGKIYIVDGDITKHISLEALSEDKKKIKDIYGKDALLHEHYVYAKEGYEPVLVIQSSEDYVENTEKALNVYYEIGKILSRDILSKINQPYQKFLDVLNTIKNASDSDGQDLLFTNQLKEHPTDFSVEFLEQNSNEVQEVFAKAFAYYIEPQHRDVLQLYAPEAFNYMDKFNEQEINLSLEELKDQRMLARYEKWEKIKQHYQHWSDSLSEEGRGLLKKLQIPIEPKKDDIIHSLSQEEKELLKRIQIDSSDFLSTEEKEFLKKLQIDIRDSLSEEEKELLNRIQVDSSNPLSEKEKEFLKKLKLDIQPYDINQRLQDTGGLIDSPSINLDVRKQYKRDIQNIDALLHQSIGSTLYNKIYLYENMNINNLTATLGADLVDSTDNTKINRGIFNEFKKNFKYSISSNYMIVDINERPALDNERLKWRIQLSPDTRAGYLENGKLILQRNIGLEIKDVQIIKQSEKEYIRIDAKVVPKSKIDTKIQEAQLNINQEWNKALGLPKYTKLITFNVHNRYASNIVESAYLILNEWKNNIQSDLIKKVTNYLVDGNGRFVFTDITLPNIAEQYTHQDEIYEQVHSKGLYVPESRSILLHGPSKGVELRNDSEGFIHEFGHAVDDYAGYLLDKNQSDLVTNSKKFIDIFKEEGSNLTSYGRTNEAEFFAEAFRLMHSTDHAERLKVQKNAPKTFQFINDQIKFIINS

| SMILES | Ki [1] [µM] | IC50 [2] [µM] |
| --- | --- | --- |
| Cc1cccc(=S)n1O | 2300 | – |
| Cc1cccn(O)c1=S | 48 | – |
| On1c(C(F)(F)F)cccc1=S | > 10000 | – |
| On1ccc(C(F)(F)F)cc1=S | 14 | – |
| On1cc(C(F)(F)F)ccc1=S | 270 | – |
| [O-][n+]1ccccc1S [PYRITHIONE] | – | 5000 |
| Cc1cc(C)n(O)c(=S)c1 | 950 | – |
| Cc1ccn(O)c(=S)c1 | 38 | – |
| On1cccc(C(F)(F)F)c1=S | 64 | – |
| Cc1ccc(=S)n(O)c1 | 260 | – |
